Measurements reported in the RNAGym collection of RNA variant scans (doi:10.1126/science.aae0568).
This sample holds only a part of the variants without activity.

B1: tRNA (parent)
chain: GUUCCGUUGGCGUAAUGGUAACGCGUCUCCCUCCUAAGGAGAAGACUGCGGGUUCGAGUCCCGUACGGAACG

Variants of: B1
Test: yeast fitness relative to wild type (ratio to wild type); higher = fitter; tRNA-Arg(CCU), competitive growth, 37 C, YPD
Procedure, shortened: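 Gene amplicons from the start population and from each of six end populations were read by 100-nucleotide paired-end sequencing. Those end populations came from pooled Saccharomyces cerevisiae strains carrying tRNA-Arg(CCU) gene variants at the native locus, competed in YPD at 37°C for 24 hours. Fitness relative to wild type was worked out from changes in genotype frequencies. Genotypes needed ≥ 100 starting reads, and estimates < 0.5 were set to 0.5.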

**Q.** Which yeast fitness does the source give for C11G C49G C60A A70U here?
**A.** ≤ 0.5

**Q.** For C11G A40U A45U A69U, which yeast fitness is on record?
**A.** ≤ 0.5

**Q.** For C11G A15G C22A U26A A40U U54C C62A, which yeast fitness is on record?
**A.** ≤ 0.5

**Q.** Which yeast fitness does the source give for C11G C34U C66U here?
**A.** ≤ 0.5

**Q.** Which yeast fitness does the source give for C11A U13G C24G C34G G52A here?
**A.** ≤ 0.5

**Q.** For C11A G25A C46G A57U, which yeast fitness is on record?
**A.** ≤ 0.5

**Q.** For C11A U16C G18C A45C A57C, which yeast fitness is on record?
**A.** ≤ 0.5

**Q.** Which yeast fitness does the source give for C11A G44C here?
**A.** 0.59

**Q.** Which yeast fitness does the source give for C11A G39A C62A here?
**A.** ≤ 0.5

**Q.** Which yeast fitness does the source give for C11G A45G C49U C55A A70U here?
**A.** ≤ 0.5

**Q.** For C11G A20G U32A, which yeast fitness is on record?
**A.** ≤ 0.5

**Q.** Which yeast fitness does the source give for C11G C46U A65C here?
**A.** 0.561

**Q.** With C11G C55G G63C G67C as the variant, how does the yeast fitness read?
**A.** 0.557

**Q.** For C11G C30G C31G U32A C55G G67A, which yeast fitness is on record?
**A.** 0.696

**Q.** For C11G C31G, which yeast fitness is on record?
**A.** 0.555

**Q.** For C11G C31A, which yeast fitness is on record?
**A.** 0.508

**Q.** With C11A U13C C27A C60A as the variant, how does the yeast fitness read?
**A.** ≤ 0.5

**Q.** Which yeast fitness does the source give for C11G C27G U28G here?
**A.** 0.626

**Q.** With C11G A15G U26G G44A as the variant, how does the yeast fitness read?
**A.** ≤ 0.5

**Q.** With C11G A36C C46U as the variant, how does the yeast fitness read?
**A.** ≤ 0.5

**Q.** For C11A U32C A65U, which yeast fitness is on record?
**A.** 0.565

**Q.** Which yeast fitness does the source give for C11G C22A C31A C61A here?
**A.** ≤ 0.5

**Q.** For C11G C24G G67C, which yeast fitness is on record?
**A.** 0.566

**Q.** With C11G A15C A70C as the variant, how does the yeast fitness read?
**A.** ≤ 0.5

**Q.** With C11G C27U C46G as the variant, how does the yeast fitness read?
**A.** ≤ 0.5

**Q.** For C11G A14G, which yeast fitness is on record?
**A.** 0.529

**Q.** Which yeast fitness does the source give for C11A U16C C27G G48C here?
**A.** ≤ 0.5

**Q.** For C11A U19C C24G C30U C31U C61U G67C, which yeast fitness is on record?
**A.** ≤ 0.5

**Q.** With C11A U16C C33U A37C as the variant, how does the yeast fitness read?
**A.** ≤ 0.5

**Q.** For C11G C29U C34U C62A U64C C66U, which yeast fitness is on record?
**A.** ≤ 0.5

**Q.** Which yeast fitness does the source give for C11A U16C G18C C61A G67A here?
**A.** ≤ 0.5

**Q.** With C11G A21G C34A as the variant, how does the yeast fitness read?
**A.** ≤ 0.5

**Q.** With C11G A43C as the variant, how does the yeast fitness read?
**A.** 0.63

**Q.** With C11G A42G A45U U64C A70C as the variant, how does the yeast fitness read?
**A.** 0.527

**Q.** With C11G A15G C22A U26A A40U C62A as the variant, how does the yeast fitness read?
**A.** 0.638

**Q.** With C11G A14C G23C G41C C61A as the variant, how does the yeast fitness read?
**A.** ≤ 0.5

**Q.** For C11G A21G C31G A65U, which yeast fitness is on record?
**A.** 0.561

**Q.** For C11G A15U C22U U32C A42G, which yeast fitness is on record?
**A.** ≤ 0.5

**Q.** Which yeast fitness does the source give for C11G A21U C24U C66U here?
**A.** 0.631

**Q.** For C11G A20G C33U A37U, which yeast fitness is on record?
**A.** ≤ 0.5

**Q.** For C11G C33G A69U, which yeast fitness is on record?
**A.** ≤ 0.5

**Q.** Which yeast fitness does the source give for C11A U26G G44A G52A here?
**A.** 0.55

**Q.** For C11G G12A C31G U59G A65G, which yeast fitness is on record?
**A.** ≤ 0.5

**Q.** For C11G C46G A57U, which yeast fitness is on record?
**A.** 0.624

**Q.** For C11G C34U G41A, which yeast fitness is on record?
**A.** 0.544

**Q.** With C11G A20U U28C A37C C49G as the variant, how does the yeast fitness read?
**A.** 0.611

**Q.** With C11G A14G A20U C27G C29U C62U as the variant, how does the yeast fitness read?
**A.** ≤ 0.5

**Q.** For C11A U13A, which yeast fitness is on record?
**A.** 0.603

**Q.** Which yeast fitness does the source give for C11A U13C C27A here?
**A.** ≤ 0.5

**Q.** Which yeast fitness does the source give for C11G here?
**A.** 0.661

**Q.** For C11G C27U U47A G52C, which yeast fitness is on record?
**A.** ≤ 0.5

**Q.** With C11A G17C A43G as the variant, how does the yeast fitness read?
**A.** ≤ 0.5

**Q.** For C11G C27A A57C C62U, which yeast fitness is on record?
**A.** ≤ 0.5

**Q.** For C11G C27A C31A, which yeast fitness is on record?
**A.** ≤ 0.5

**Q.** Which yeast fitness does the source give for C11G G18A C24U G58A A70G here?
**A.** ≤ 0.5

**Q.** Which yeast fitness does the source give for C11A G25A here?
**A.** 0.572

**Q.** For C11G C62A A70C, which yeast fitness is on record?
**A.** 0.563

**Q.** For C11G A21U C24U U64A A65G G67U, which yeast fitness is on record?
**A.** 0.573

**Q.** Which yeast fitness does the source give for C11G C30G C33A C66U here?
**A.** ≤ 0.5

**Q.** Which yeast fitness does the source give for C11G C22U G68C here?
**A.** 0.732

**Q.** Which yeast fitness does the source give for C11G A36C G56A here?
**A.** 0.533

**Q.** For C11G A40U C62A, which yeast fitness is on record?
**A.** ≤ 0.5

**Q.** For C11G C46U, which yeast fitness is on record?
**A.** 0.752

**Q.** For C11G C49A A57U U64A G67U, which yeast fitness is on record?
**A.** ≤ 0.5

**Q.** For C11A G67U, which yeast fitness is on record?
**A.** 0.584

**Q.** For C11A U35G, which yeast fitness is on record?
**A.** 0.514

**Q.** Which yeast fitness does the source give for C11A G56A C66G here?
**A.** 0.533

**Q.** For C11G G12A C31G, which yeast fitness is on record?
**A.** ≤ 0.5

**Q.** For C11A G50C C61A A69G, which yeast fitness is on record?
**A.** ≤ 0.5

**Q.** With C11A G25C C29U A57G as the variant, how does the yeast fitness read?
**A.** ≤ 0.5

**Q.** With C11A U35A C61U G67A as the variant, how does the yeast fitness read?
**A.** ≤ 0.5

**Q.** For C11G A15U A36U C66U, which yeast fitness is on record?
**A.** ≤ 0.5

**Q.** With C11G C31A G39A G48A A57G A65G as the variant, how does the yeast fitness read?
**A.** ≤ 0.5

**Q.** For C11G C29A C61U, which yeast fitness is on record?
**A.** 0.504

**Q.** Which yeast fitness does the source give for C11G C27G G67A here?
**A.** ≤ 0.5

**Q.** Which yeast fitness does the source give for C11G A45C A65C here?
**A.** ≤ 0.5

**Q.** Which yeast fitness does the source give for C11G C24U U28C here?
**A.** ≤ 0.5

**Q.** For C11A U47G U64C, which yeast fitness is on record?
**A.** 0.531

**Q.** For C11A U59C A69U, which yeast fitness is on record?
**A.** 0.573

**Q.** With C11A G25C C34G C46A A70G as the variant, how does the yeast fitness read?
**A.** ≤ 0.5

**Q.** With C11G G12C G23C A40G as the variant, how does the yeast fitness read?
**A.** ≤ 0.5

**Q.** For C11A G68A, which yeast fitness is on record?
**A.** 0.583

**Q.** For C11G C31U C46G G63A, which yeast fitness is on record?
**A.** ≤ 0.5
